# GPR7 antag – antagonists of human GPR7 (neuropeptides B/W receptor 1). P48145. GPR7-expressing cells, fluorescence antagonist assay. inhibition, % at 4.4 µM. 290,000 tested, 1.1% active. AID 1861; in the data active = inhibition above about 16%, passing the limit was not always enough;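 note: cells stimulated with the agonist NPW; 0% = agonist with vehicle and 100% = vehicle without agonist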
# Target sequence (P48145 whole entry, looked up): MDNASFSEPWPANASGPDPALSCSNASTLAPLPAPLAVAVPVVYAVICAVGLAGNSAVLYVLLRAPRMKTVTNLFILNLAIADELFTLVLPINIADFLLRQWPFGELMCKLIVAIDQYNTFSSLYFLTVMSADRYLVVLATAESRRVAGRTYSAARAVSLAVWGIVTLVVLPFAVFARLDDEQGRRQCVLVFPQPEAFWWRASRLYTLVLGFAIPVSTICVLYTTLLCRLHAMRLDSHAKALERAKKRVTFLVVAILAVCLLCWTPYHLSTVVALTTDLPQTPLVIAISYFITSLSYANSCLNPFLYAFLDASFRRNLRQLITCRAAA
# OX1R antag-1 – antagonists of human orexin 1 receptor; AID 434989; 330,000 tested, 0.43% active; O43613; CHO/OX1R cells, Fluo-8 calcium fluorescence, orexin A; inhibition, % at 5 µM;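 active = inhibition above its plate's threshold, mean inhibition of all tested compounds on the plate plus 3 SD, cut at about 37% in these data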;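 note: 0% = orexin A challenge wells and 100% = SB-334867-A antagonist wells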
# OX1R antag-2 – OX1R (human) antagonism; OX1R-expressing cells, FRET antagonist read-out; 330,000 tested, 1.8% active; inhibition, % at 6.6 µM; O43613; in the data active = inhibition mostly above about 38%, no sharp cut-off; inactive = mostly below about 40%;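 note: 0% = agonist challenge alone and 100% = reference antagonist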
# CHO parental Ca – counter-screen for OX1R antagonists: effect in parental CHO cells; parental CHO-K1, ATP-induced calcium, Fluo-8 fluorescence; inhibition, % at 5.6 µM; 330,000 tested, 0.63% active; AID 463079;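 active = inhibition above that plate's mean sample inhibition plus 3 SD, cut at about 26% in these data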;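 note: 0% = ATP-challenged DMSO wells and 100% = DMSO wells without ATP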
#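 Material: Parental CHO cells | Reagent: ATP | Compound dosing: Single nominal dose of 5.6 µM per compound | Detection: Intracellular calcium via Fluo-8 no-wash fluorescent dye | Read-out: % inhibition of ATP-induced calcium mobilization | Benchmarks: Low control ATP plus DMSO, high control DMSO only | Replicates: Singlicate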
# GalR3 antag – blocks the human galanin receptor 3. HEK293 GalR3-CNG cAMP membrane potential fluorescence; galR3 body fused to GalR1 C-terminus. inhibition, % at 3 µM. 360,000 tested, 0.44% active. AID 651719;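 active = inhibition above the screen-wide average plus 3 SD, cut at about 13% in these data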;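 note: forskolin and galanin both at EC90 stimulate the cells; cAMP rise reported by CNG channel membrane potential dye signal; 0% = forskolin plus galanin with DMSO and 100% = forskolin alone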
# Target sequence (O60755 1-299 limits assumed): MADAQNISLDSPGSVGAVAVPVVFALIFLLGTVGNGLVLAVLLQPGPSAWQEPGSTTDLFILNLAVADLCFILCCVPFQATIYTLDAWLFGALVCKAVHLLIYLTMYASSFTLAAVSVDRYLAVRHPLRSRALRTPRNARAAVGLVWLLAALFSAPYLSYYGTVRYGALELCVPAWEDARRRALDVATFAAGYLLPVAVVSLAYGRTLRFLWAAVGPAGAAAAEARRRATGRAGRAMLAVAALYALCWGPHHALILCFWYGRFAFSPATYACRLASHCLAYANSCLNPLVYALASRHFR
# Numbers without * were called inactive; nt = no result shown; + = active, no number. An excerpt weighted towards active compounds, which were near 3.1% of everything screened.
SMILES,GPR7 antag,OX1R antag-1,OX1R antag-2,CHO parental Ca,GalR3 antag
O=C(NCc1ccccc1)[C@H]1CCCN1C(=O)[C@H]1CCCN1C(=O)c1ccccc1C(F)(F)F,nt,nt,nt,nt,5.8
COc1ccc(-c2nc(-c3ccc(NC(=O)c4ccncc4)cc3)no2)cc1OC,-9.3,4.8,59.6*,25.6,nt
CCOc1ccc(CCN2C(=O)C(=O)N([C@@H](Cc3ccccc3)CN3CCC[C@H]3CN3C(=O)C(=O)NC[C@@H]3Cc3ccccc3)C[C@@H]2CC(C)C)cc1,nt,nt,nt,nt,-8.6
CCCC(NCC(O)COc1ccc(-c2ccccc2)cc1)c1ccccc1 (centres undefined),19.5,38.0,-1.0,53.4*,8.5
Nc1cc2c3c(cccc3c1)C(=O)N(CCN1CCCC1)C2=O,15.0,4.0,42.8*,0.2,-5.2
COc1ccc(C(=O)C(=O)N2CCN(C(=O)c3ccccc3C(F)(F)F)CC2)cc1OC,nt,nt,nt,nt,1.7
CC(=O)c1ccc(Sc2nnc(C)s2)c([N+](=O)[O-])c1,0.0,-3.7,62.6*,-2.5,-0.3
Cc1ccc(F)cc1-c1cc(C(=O)NCc2cc(C(F)(F)F)cc(C(F)(F)F)c2)[nH]n1,nt,nt,nt,nt,-1.1
C[C@@H]1C=CCCO[C@]12C(=O)N(Cc1ccc(Br)cc1)c1cccc(Br)c12,nt,nt,nt,nt,-7.9
COCc1cc(N2CCNC[C@H]2C)ccc1N1C[C@@H](C)O[C@@H](C)C1,nt,nt,nt,nt,-2.5
Cn1nc(OC(=O)Nc2ccc(Cl)cc2)cc1C(F)(F)F,-2.9,9.3,19.6,37.8*,nt
Cc1ccc2cccc(NC(=S)NC(=O)c3ccn(C)n3)c2n1,-8.2,0.4,65.4*,-42.5,1.5
CCOC(=O)c1cc2cc([N+](=O)[O-])cc(OC)c2oc1=O,-15.6,-8.8,14.9,-3.6,-7.5
CCCc1nc2ccc(Br)cn2c1Cc1cccc(Cl)c1,nt,nt,nt,nt,-6.7
CN(C)CCN(Cc1ccccc1)C(c1cc2ccccc2o1)c1nnnn1C(C)(C)C (centres undefined),nt,nt,nt,nt,-9.2
COc1ccc(NC(=O)CN(C)C(=O)CN2C(=O)c3ccc([N+](=O)[O-])cc3C2=O)cc1,-1.2,0.1,60.6*,7.3,6.1
Cc1cc2nc(C3CCCN(C(=O)NCc4ccccc4)C3)[nH]c2cc1C (centres undefined),-1.5,-17.7,60.6*,-16.4,9.0
O=[N+]([O-])c1ccc(S(=O)(=O)CC(CN2CCOCC2)N2CCOCC2)cc1 (centres undefined),0.6,0.2,49.3*,-12.5,-6.3
C[C@H](CO)N1C[C@H](C)[C@H](CN(C)S(=O)(=O)c2cccs2)Oc2ncc(Br)cc2C1=O,nt,nt,nt,nt,-7.2
NS(=O)(=O)c1ccc(N/N=C/c2ccc(C(=O)O)cc2)c([N+](=O)[O-])c1,-12.8,-7.8,49.7*,-8.1,-4.3
CCCCN(C)CCNC(=O)C1CCN(S(=O)(=O)c2cccc3nsnc23)CC1,-9.1,-2.8,48.7*,-12.4,-0.2
CCCOc1ccccc1Cn1c(=O)oc2ccc(C)cc21,-2.4,-11.6,17.4,0.6,-0.9
O=C(NCCc1ccccc1)c1ccc2c(=O)[nH]c3c(C(=O)NCC4CCCO4)sc(=S)n3c2c1 (centres undefined),0.5,-4.1,51.6*,-6.2,-3.3
CC(C)CN(C(=O)COC(=O)CCN1C(=O)c2ccccc2C1=O)C1CCS(=O)(=O)C1 (centres undefined),-13.6,7.8,18.1,-13.8,-1.4
Clc1ccccc1-c1cc2nc(NCc3ccco3)ccn2n1,nt,nt,nt,nt,-7.9
SMILES,GPR7 antag,OX1R antag-1,OX1R antag-2,CHO parental Ca,GalR3 antag
CCN(CC)c1ccc(-c2nnc(SCC(=O)N(CCOC)c3c(N)n(CC(C)C)c(=O)[nH]c3=O)o2)cc1,nt,-25.8,56.5*,-22.7,2.8
CN(C)S(=O)(=O)c1cccc(COC(=O)c2ccc(Cl)cc2O)c1,6.0,32.9,33.8,48.2*,-4.9
O=C(NC1CCCCCCC1O)c1ccccc1 (centres undefined),nt,nt,nt,nt,-6.1
O=[N+]([O-])c1c(N2CCN(CCO)CC2)nc2ccccn12,-0.5,-7.6,70.2*,-3.0,-9.5
Cc1cc2c(c(=O)o1)[C@@]1(C(=O)N(C)c3ccc([N+](=O)[O-])cc31)C1=C(CCCC1=O)O2,nt,nt,nt,nt,-2.0
COc1ccc(C(=O)NCC(=O)N=Nc2c(O)n(C)c3ccccc23)cc1OC,-5.4,-7.3,56.7*,-23.4,5.9
COc1cccc(CNC(=O)[C@H]2CCCN2C(=O)[C@H]2CCCN2S(=O)(=O)c2cccc(C)c2)c1,nt,nt,nt,nt,-8.7
N=c1c(C(=O)NCc2ccc3c(c2)OCO3)cc2c(=O)n3ccccc3nc2n1CC1CCCO1 (centres undefined),21.6,-30.9,68.7*,-19.5,0.9
COc1ccc(C(=O)O/N=C(\N)c2ccc(OC)c(OC)c2)c(OC)c1,-7.0,8.2,62.7*,-5.8,nt
CN1CCN(C(=O)c2ccc(CSc3ccc(Cl)cc3)cc2)CC1,-0.9,3.7,28.4,20.1,-0.4
CCn1c(SCC(=O)Nc2nc(C)c(C)s2)nc2cccnc21,-15.8,3.0,74.6*,-23.3,0.2
CC1(C(=O)O)CCN1C(=O)c1cccnc1Oc1ccccc1 (centres undefined),nt,nt,nt,nt,-1.8
Cc1ccc(NC(=O)C2(C)CCN2C(=O)Cc2ccccc2Cl)cc1C (centres undefined),nt,nt,nt,nt,-0.1
CC(=O)Nc1ccc(S(=O)(=O)N(Cc2ccccc2)C(C)C)cc1,10.2,-8.2,43.1*,3.2,-5.8
N#Cc1nc(-c2ccc(OCc3ccc(Cl)cc3)cc2)oc1NCc1cccnc1,-1.5,6.9,24.2,-7.4,-4.1
Cc1nn(-c2cc(C(F)(F)F)ccc2Cl)c2nc(C(Cl)(Cl)Cl)[nH]c(=O)c12,-5.7,-12.2,39.9*,-6.7,10.6
CCn1c(Cc2ccccc2)nnc1SCC(=O)Nc1nc2ccccc2s1,1.2,-19.5,27.9,-21.3,0.6
Cc1nn(-c2ccccc2)nc1C(=O)Nc1nnc(C(F)(F)F)s1,-12.3,0.5,41.1*,-2.9,-4.3
C#CCN1CC(COc2ccccc2)OCCS1(=O)=O (centres undefined),nt,nt,nt,nt,-5.4
COc1ccc(CCN=c2c([N+](=O)[O-])nn(-c3cccc(C)c3)n2O)cc1OC,-9.4,-29.7,74.7*,-21.1,-1.9
Cc1cccn2c(=O)c3cc(C(=O)NCc4ccco4)c(=N)n(C4CCCCC4)c3nc12,5.7,-15.5,34.8,-25.4,nt
Nc1nc(C(=O)N2CCOCC2)nn1S(=O)(=O)c1ccc(Cl)cc1,-13.6,-10.0,12.5,-2.6,-6.5
Cc1cc(C)c(N=C2CCCN2Cc2ccccc2)c(C#N)c1,5.5,8.0,29.4,40.1*,-8.3
Cn1ccc(C(=O)Nc2sc3c(c2C(N)=O)CCCCC3)n1,3.1,-15.2,17.9,-3.1,2.5
C=CC[C@@H](CC(=O)OC(C)(C)C)C(=O)OC[C@@H]1CCCN1C(=O)[C@@H](CC=C)CC(=O)N[C@@H](CO)Cc1ccccc1,nt,-14.9,8.1,-33.7,-3.8
O=C(COc1ccc(Cl)cc1)Nc1ncccn1,-3.7,11.3,12.8,0.6,-2.5
Cc1cc2occ(CC(=O)N(C)CC(=O)Nc3ccccc3Cl)c2cc1C,nt,-17.5,54.0*,-25.0,-3.2

# Source: PubChem
